# Calls of active or inactive are those of the source. The rule behind the calls is not given here.
# How the values were obtained:
# [1] = test system: NCI-H460; assay: Cytotoxicity against human NCI-H460 cells assessed as reduction in cell viability measured after 48 hrs by MTT assay; format: functional, cell-based; details: NCI-H460, 48 h
# Procedure, shortened: (§1)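 Cells grown at 37 °C, 5% CO2 and seeded 16−18 h before treatment. Exposed to increasing concentrations or vehicle (0.1% DMSO) for 48 h. Viability read by MTT, with vehicle-treated cells set as 100%. Mean ± SE, n = 3 wells, at least three independent comparisons. EC50 obtained by nonlinear regression fit to a logistic equation.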
# [2] = test system: HeLa; assay: Cytotoxicity against human HeLa cells assessed as reduction in cell viability measured after 48 hrs by MTT assay
# [3] = (§2) Inhibition of bovine heart mitochondrial ATP synthase activity assessed as decrease in ATP-dependent NADH oxidation measured every 30 secs for 30 mins by colorimetric assay relative to control; parameters: species or system Bos taurus
# [4] = species: Homo sapiens; assay: Inhibition of mitochondrial ATP synthase activity in human NCI-H292 cells assessed as decrease in basal oxygen consumption rate at 1 uM at 32 mins followed by addition of FCCP at 87 mins and rotenon /Antimycin A at 135 mins by real-time metabolic flux analysis; format: cell-based
# [5] = test system: HeLa; assay: Cytotoxicity against human HeLa cells at 2000 cells per well assessed as decrease in cell viability at 0.25 to 1 uM after 48 hrs by MTT assay relative to control; format: functional
# [6] = test system: HeLa; assay: Cytotoxicity against human HeLa cells at 10000 cells per well assessed as decrease in cell viability up to 1 uM after 48 hrs by MTT assay; format: functional, cell-based
# [7] = test system: HeLa; assay: Cytotoxicity against human HeLa cells at 6000 cells per well assessed as decrease in cell viability up to 1 uM after 48 hrs by MTT assay; format: functional, cell-based
# [8] = test system: HeLa; assay: Cytotoxicity against human HeLa cells assessed as reduction in cell viability at […] after 72 hrs by MTT assay; format: functional, cell-based
# [9] = species: Bos taurus; assay: Inhibition of bovine heart mitochondrial ATP synthase activity assessed as decrease in ATP-dependent NADH oxidation at 1 uM measured every 30 secs for 30 mins by colorimetric assay relative to control
# [10] = species: Homo sapiens; assay: Inhibition of mitochondrial ATP synthase activity in human NCI-H292 cells assessed as decrease in oxygen consumption rate at 1 uM at 135 mins after FCCP treatment at 87 mins by real-time metabolic flux analysis; format: cell-based
# [11] = species: Homo sapiens; assay: Inhibition of mitochondrial ATP synthase activity in human NCI-H292 cells assessed as decrease in oxygen consumption rate at 1 uM at 87 mins followed by addition of rotenon /Antimycin A at 135 mins measured by real-time metabolic flux analysis; format: cell-based
# [12] = species: Homo sapiens; assay: Inhibition of mitochondrial ATP synthase activity in human NCI-H292 cells assessed as decrease in oxygen consumption rate at 1 uM at 32 mins followed by addition of 1 uM FCCP at 87 mins and 0.5 uM rotenon /Antimycin A at 135 mins measured by real-time metabolic flux analysis; format: cell-based
# [13] = test system: HEK-293T; assay: Cytotoxicity against HEK293T cells assessed as decrease in cell viability measured after 48 hrs by MTT assay; format: cell-based; details: human; procedure, shortened: as §1
# [14] = test system: HeLa; assay: Cytotoxicity against human HeLa cells at 10000 cells per well assessed as cell viability at 100 to 1000 nM after 48 hrs by MTT assay relative to control; format: functional
# [15] = test system: NCI-H460; assay: Cytotoxicity against human NCI-H460 cells assessed as reduction in cell viability measured after 72 hrs by MTT assay; details: NCI-H460, 72 h
# [16] = species: Bos taurus; assay: as §2
# [17] = test system: HeLa; assay: Cytotoxicity against human HeLa cells at 6000 cells per well assessed as cell viability at 100 to 1000 nM after 48 hrs by MTT assay relative to control; format: functional
# [18] = Safety index, ratio of compound EC50 to Oligomycin A EC50 for cytotoxicity against HEK293T cells; format: cell-based, HEK-293T; details: human, read-out: Ratio EC50
# Procedure, shortened: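 HEK 293T cells were grown in DMEM with 10% FBS, 2 mM L-glutamine and 1% penicillin/streptomycin at 37 °C and 5% CO2. They were seeded at two starting densities 16−18 h before treatment with increasing concentrations of test compound or oligomycin A (final DMSO ≤0.1%). Viability was read by MTT relative to vehicle (100%), with EC50s fit by nonlinear logistic regression and compared as a ratio.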
# [19] = test system: HeLa; assay: Induction of apoptosis in human HeLa cells assessed as caspase-3/7 activation at 1 to 300 nM incubated for 24 hrs measured by luminescence-based Caspase-Glo assay
# [20] = test system: HeLa; assay: Cytotoxicity against human HeLa cells assessed as reduction in cell viability at 0.03 to 300 nM after 72 hrs in presence of 2-deoyxglucose by MTT assay; format: functional, cell-based
# [21] = test system: HeLa; assay: Cytotoxicity against human HeLa cells at 2000 cells per well assessed as decrease in cell viability at 100 to 1000 nM after 48 hrs by MTT assay relative to control; format: functional
# [22] = test system: HeLa; assay: Cytotoxicity against human HeLa cells assessed as reduction in cell viability up to 1000 nM measured after 48 hrs by MTT assay; format: functional, cell-based; procedure, shortened: as §1
# [23] = species: Bos taurus; assay: Inhibition of bovine heart mitochondrial ATP synthase activity assessed as decrease in ATP-dependent NADH oxidation at 12.5 uM measured every 30 secs for 30 mins by colorimetric assay relative to control
compound,measurement,setting,value
CCCC(=O)O[C@H]1C[C@H]2C[C@@H](O)C[C@@H](C[C@@H](C)/C=C/C=C\C[C@@H]3O[C@@H](C[C@@H]3C)[C@@H](O)C[C@@H]3OC(=O)[C@]1(O)[C@@H]3O)O2,EC50,[1],> 3000 nM
same,EC50,[2],> 3000 nM
same,IC50,[3],3400 nM
same,inhibition,[4],inactive
OC[C@H]1OC(O)C[C@@H](O)[C@@H]1O (some centres undefined),Activity,[5],50%
same,Activity,[6],inactive
same,Activity,[7],inactive
same,Activity,[8],Active
COC[C@@H](C[C@H]1O[C@@](O)([C@H](O)[C@@H]2C[C@H](OC)[C@@H](O)CC/C=C(C)/C=C/[C@@H](O[C@@H]3O[C@@H](C)[C@H](OC)[C@@H](O)[C@@H]3O)[C@H](C)/C=C(C)/C=C(C)/C=C(\C)C(=O)O2)[C@H](C)[C@@H](O)[C@H]1C)O[C@H]1C[C@](C)(O)[C@@H](O[C@H]2C[C@@H](OC)[C@H](O)[C@@H](C)O2)[C@H](C)O1,inhibition,[9],Active
CCCC(=O)O[C@H]1C[C@H]2C[C@@H](O[C@@H]3O[C@@H](C)[C@@H](O)[C@@H](O)[C@H]3OC)C[C@@H](C[C@@H](C)/C=C/C=C\C[C@@H]3O[C@@H](C[C@@H]3C)[C@@H](O)C[C@H]3C[C@@]1(O)C(=O)O3)O2,EC50,[1],44 nM
same,EC50,[2],16 nM
same,inhibition,[10],Active
same,inhibition,[4],Active
same,inhibition,[11],Active
same,inhibition,[12],Active
CO[C@H]1[C@H](O[C@@H]2C[C@@H]3C/C=C/C(=O)O[C@H](CO)C[C@H](O)[C@@H]4C[C@H](C)[C@H](C/C=C\C=C\[C@H](C)C[C@H](C2)O3)O4)O[C@@H](C)[C@H](O)[C@H]1O,Activity,[13],Dose-dependent effect
same,Activity,[14],85%
same,EC50,[2],9.9 nM
same,EC50,[15],11 nM
same,inhibition,[16],Dose-dependent effect
same,IC50,[3],2.2 nM
same,Activity,[17],85%
same,inhibition,[4],Active
same,selectivity ratio,[18],13 to 30
same,Activity,[19],Active
same,Activity,[20],Active
same,Activity,[21],25%
CCCC(=O)O[C@H]1[C@@H](OC)[C@H](O[C@@H]2C[C@@H]3C[C@H](O)[C@]4(O)C(=O)O[C@@H](C[C@H](O)[C@@H]5C[C@H](C)[C@H](C/C=C\C=C\[C@H](C)C[C@H](C2)O3)O5)[C@H]4O)O[C@@H](C)[C@H]1OC(=O)CCC,EC50,[1],2000 nM
same,EC50,[2],1900 nM
COC(=O)/C=C/C[C@H]1C[C@@H](O[C@@H]2O[C@@H](C)[C@H](O)[C@@H](O)[C@H]2OC)C[C@@H](C[C@@H](C)/C=C/C=C\C[C@@H]2O[C@H]([C@@H](O)C[C@H](O)CO)C[C@@H]2C)O1,Activity,[22],inactive
CCCCCC(=O)O[C@H]1C[C@H]2C[C@@H](O)C[C@@H](C[C@@H](C)/C=C/C=C\C[C@@H]3O[C@@H](C[C@@H]3C)[C@@H](O)C[C@@H]3OC(=O)[C@]1(O)[C@@H]3OC(=O)CCC)O2,EC50,[1],2600 nM
same,EC50,[2],330 nM
CCCC(=O)O[C@H]1C[C@H]2C[C@@H](O)C[C@@H](C[C@@H](C)/C=C/C=C\C[C@@H]3O[C@@H](C[C@@H]3C)[C@@H](O)C[C@@H]3OC(=O)[C@]1(O)[C@@H]3OC(=O)CCC)O2,EC50,[1],1700 nM
same,EC50,[2],660 nM
CCCCCCCC(=O)OC[C@@H]1C[C@H](O)[C@@H]2C[C@H](C)[C@H](C/C=C\C=C\[C@H](C)C[C@@H]3C[C@H](O[C@@H]4O[C@@H](C)[C@H](O)[C@@H](O)[C@H]4OC)C[C@H](C/C=C/C(=O)O1)O3)O2,EC50,[1],9.8 nM
same,EC50,[2],2.8 nM
CCCC(=O)OC1C(=O)C(OC)C(O[C@@H]2C[C@@H]3C[C@H](OC(=O)CCC)[C@]4(O)C(=O)O[C@@H](C[C@H](O)[C@@H]5C[C@H](C)[C@H](C/C=C\C=C\[C@H](C)C[C@H](C2)O3)O5)[C@H]4O)OC1C (some centres undefined),EC50,[1],270 nM
same,EC50,[2],50 nM
CC[C@@H]1/C=C/C=C/C[C@H](C)[C@@H](O)[C@](C)(O)C(=O)[C@@H](C)[C@H](O)[C@@H](C)C(=O)[C@H](C)[C@@H](O)[C@H](C)/C=C/C(=O)O[C@H]2[C@@H](C)[C@@H](CC1)O[C@@]1(CC[C@@H](C)[C@@H](C[C@H](C)O)O1)[C@@H]2C,inhibition,[4],Active
same,inhibition,[12],Active
same,inhibition,[23],Active
CCCC(=O)O[C@H]1[C@@H](OC)[C@H](O[C@@H]2C[C@@H]3C[C@H](OC(=O)CCC)[C@]4(O)C(=O)O[C@@H](C[C@H](O)[C@@H]5C[C@H](C)[C@H](C/C=C\C=C\[C@H](C)C[C@H](C2)O3)O5)[C@H]4O)O[C@@H](C)[C@H]1OC(=O)CCC,EC50,[1],> 3000 nM
same,EC50,[2],> 3000 nM
CCCC(=O)O[C@H]1[C@@H](OC)[C@H](O[C@@H]2C[C@@H]3C[C@H](OC(=O)CCC)[C@@]4(O)C[C@H](C[C@H](O)[C@@H]5C[C@H](C)[C@H](C/C=C\C=C\[C@H](C)C[C@H](C2)O3)O5)OC4=O)O[C@@H](C)[C@H]1OC(=O)CCC,EC50,[1],910 nM
same,EC50,[2],2000 nM
CCCC(=O)O[C@H]1[C@@H](OC)[C@H](O[C@@H]2C[C@@H]3C[C@H](OC(=O)CCC)[C@@]4(O)C[C@H](C[C@H](OC(C)=O)[C@@H]5C[C@H](C)[C@H](C/C=C\C=C\[C@H](C)C[C@H](C2)O3)O5)OC4=O)O[C@@H](C)[C@H]1OC(=O)CCC,EC50,[1],790 nM
same,EC50,[2],> 3000 nM
CCCC(=O)O[C@H]1[C@@H](OC)[C@H](O[C@@H]2C[C@@H]3C[C@H](OC(C)=O)[C@@]4(O)C[C@H](C[C@H](OC(C)=O)[C@@H]5C[C@H](C)[C@H](C/C=C\C=C\[C@H](C)C[C@H](C2)O3)O5)OC4=O)O[C@@H](C)[C@H]1OC(=O)CCC,EC50,[1],2400 nM
same,EC50,[2],> 3000 nM

# — ChEMBL document CHEMBL4028855, “New Mandelalides Expand a Macrolide Series of Mitochondrial Inhibitors” (J Med Chem, 2017)
